pIC50, pKi: −log10 of the molar value.
Experiments:
Cannabinoid receptor 2 [1] = biological target: T1, Cannabinoid receptor 2 (Homo sapiens, UniProt P34972); assay: Agonist activity at human recombinant CB2 receptor expressed in HEK293 cells assessed as inhibition of forskolin-induced cAMP production after 20 mins by ELISA; type: functional, cell-based
In short: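 cAMP assay in HEK 293 cells stably expressing the relevant CB receptor, with a fixed concentration of forskolin. cAMP was quantified by ELISA. Activation is given as percent of the CP-55,940 control response.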

Cannabinoid receptor 2 [2] = biological target: T2, Cannabinoid receptor 2 (Rattus norvegicus, UniProt Q9QZN9); assay: Displacement of [3H]CP-55940 from rat recombinant CB2 receptor expressed in HEK293 cells after 90 mins; type: cell-based
T2 sequence (Q9QZN9 whole entry): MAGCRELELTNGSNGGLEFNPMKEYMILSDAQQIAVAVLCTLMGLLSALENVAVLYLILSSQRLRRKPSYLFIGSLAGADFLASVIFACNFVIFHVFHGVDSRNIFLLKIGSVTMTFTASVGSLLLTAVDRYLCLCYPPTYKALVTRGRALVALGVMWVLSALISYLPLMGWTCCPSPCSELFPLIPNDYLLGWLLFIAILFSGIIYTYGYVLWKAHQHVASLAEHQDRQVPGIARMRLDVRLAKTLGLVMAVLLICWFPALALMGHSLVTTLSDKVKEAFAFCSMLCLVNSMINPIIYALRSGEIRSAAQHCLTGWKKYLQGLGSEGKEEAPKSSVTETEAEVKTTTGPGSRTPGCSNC
In short: (§1)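 Competitive binding: [³H]CP-55,940 displaced from membranes of HEK 293 cells stably transfected with human or rat CB₂, or CHO cells stably transfected with human or rat CB₁. Reported as pKi. Determinations >2 (duplicate of duplicate).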

Cannabinoid receptor 1 [3] = biological target: Cannabinoid receptor 1 (Homo sapiens, UniProt P21554); assay: Displacement of [3H]CP-55940 from human recombinant CB1 receptor expressed in CHO cells after 90 mins; type: cell-based; in short: as §1
Chain of Cannabinoid receptor 1 (Homo sapiens, UniProt P21554) (P21554 whole entry): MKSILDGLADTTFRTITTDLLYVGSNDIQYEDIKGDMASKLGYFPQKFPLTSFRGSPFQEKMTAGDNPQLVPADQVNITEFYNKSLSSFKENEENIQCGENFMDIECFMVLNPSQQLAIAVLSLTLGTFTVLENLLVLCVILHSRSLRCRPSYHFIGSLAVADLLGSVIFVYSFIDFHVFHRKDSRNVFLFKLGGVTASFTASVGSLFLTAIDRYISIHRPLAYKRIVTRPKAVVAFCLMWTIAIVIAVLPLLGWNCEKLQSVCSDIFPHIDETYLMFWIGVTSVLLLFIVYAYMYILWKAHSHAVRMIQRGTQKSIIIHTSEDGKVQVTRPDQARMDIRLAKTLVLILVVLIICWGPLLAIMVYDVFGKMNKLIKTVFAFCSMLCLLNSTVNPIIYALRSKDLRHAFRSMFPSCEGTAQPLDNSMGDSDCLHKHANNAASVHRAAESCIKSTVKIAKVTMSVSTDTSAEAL

Cannabinoid receptor 2 [4] = biological target: T1, Cannabinoid receptor 2; assay: Displacement of [3H]CP-55940 from human recombinant CB2 receptor expressed in HEK293 cells after 90 mins; type: cell-based; in short: as §1
Cannabinoid receptor 2 [5] = biological target: T1, Cannabinoid receptor 2; assay: Agonist activity at human recombinant CB2 receptor expressed in HEK293 cells co-expressing chimeric Gaq/o protein by FLIPR assay; type: functional, cell-based
In short: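 FLIPR functional assay in HEK 293 cells stably co-expressing chimeric Gαq/o protein and the CB receptor. Net peak evoked response was compared with the peak response to CP-55,940.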

Cannabinoid receptor 1 [6] = biological target: Cannabinoid receptor 1 (Rattus norvegicus, UniProt P20272); assay: Displacement of [3H]CP-55940 from rat recombinant CB1 receptor expressed in CHO cells after 90 mins; type: cell-based; in short: as §1
Chain of Cannabinoid receptor 1 (Rattus norvegicus, UniProt P20272) (P20272 whole entry): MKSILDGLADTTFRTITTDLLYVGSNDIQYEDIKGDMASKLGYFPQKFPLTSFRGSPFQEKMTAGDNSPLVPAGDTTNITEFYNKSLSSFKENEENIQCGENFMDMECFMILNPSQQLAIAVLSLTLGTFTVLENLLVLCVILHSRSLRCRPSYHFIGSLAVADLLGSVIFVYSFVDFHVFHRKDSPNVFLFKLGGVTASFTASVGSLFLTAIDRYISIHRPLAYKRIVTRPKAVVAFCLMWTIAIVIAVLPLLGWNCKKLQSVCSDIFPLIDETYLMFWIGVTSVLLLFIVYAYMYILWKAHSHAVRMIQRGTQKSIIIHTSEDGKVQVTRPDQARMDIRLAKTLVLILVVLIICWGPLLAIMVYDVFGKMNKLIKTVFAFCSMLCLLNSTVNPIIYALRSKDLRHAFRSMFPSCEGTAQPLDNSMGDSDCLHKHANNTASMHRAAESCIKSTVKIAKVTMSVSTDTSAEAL

T1 sequence (P34972 whole entry): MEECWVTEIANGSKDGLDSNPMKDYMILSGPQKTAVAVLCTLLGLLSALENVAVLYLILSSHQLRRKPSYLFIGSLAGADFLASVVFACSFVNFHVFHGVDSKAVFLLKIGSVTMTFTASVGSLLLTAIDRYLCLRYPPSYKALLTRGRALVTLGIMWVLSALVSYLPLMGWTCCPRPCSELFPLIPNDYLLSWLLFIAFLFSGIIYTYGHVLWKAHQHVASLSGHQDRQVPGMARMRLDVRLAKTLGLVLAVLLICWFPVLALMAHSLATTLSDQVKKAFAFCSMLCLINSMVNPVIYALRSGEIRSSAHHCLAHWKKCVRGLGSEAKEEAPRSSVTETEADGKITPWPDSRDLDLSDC

Question: Which results are given for `CCCNC(=O)c1c(NC(=O)C23CC4CC(CC2C4)C3)sc2c1CCCC2`?
Answer: pIC50 (Cannabinoid receptor 2 [1]): 8.01; pKi (Cannabinoid receptor 2 [2]): 8.45; pKi (Cannabinoid receptor 1 [3]): 5.72; pKi (Cannabinoid receptor 2 [4]): 8.71; pIC50 (Cannabinoid receptor 2 [5]): 7.08; pKi (Cannabinoid receptor 1 [6]): 7.33

Reference: ChEMBL document CHEMBL2010740, “Synthesis and evaluation of 2-amido-3-carboxamide thiophene CB₂ receptor agonists for pain management” (Bioorg Med Chem Lett, 2012)
